Laboratory results: publication PMC10839140 (Iranian Journal of Medical Sciences, 2024)
Like-named read-outs stand apart in the source and are kept apart here.

Key:
[1] = test system: fibroblast cell line; assay: MTT cytotoxicity assay, fibroblast cells; type: cell-based; details: for IC50: Fibroblast, read-out: half-maximal inhibitory concentration; for percentage of cell viability was reduced by: fibroblast cells treated for 48 hours (abstract; concentration not stated there)
[2] = test system: HEK-293 cell line; assay: MTT cytotoxicity assay, HEK-293 cells; type: cell-based; details: for IC50: read-out: half-maximal inhibitory concentration
[3] = test system: SkBr3 breast cancer cell line; assay: MTT cytotoxicity assay, SkBr3 cells; type: cell-based, human; details: read-out: half-maximal inhibitory concentration
[4] = test system: fibroblast cell line; assay: Apoptosis analysis, annexin V-FITC/PI flow cytometry, fibroblast cells; type: cell-based; details: PINO 575 μM, LARI 500 μM
[5] = test system: HEK-293 cell line; assay: Apoptosis analysis, annexin V-FITC/PI flow cytometry, HEK-293 cells; type: cell-based; details: PINO 575 μM, LARI 500 μM
[6] = test system: SkBr3 breast cancer cell line; assay: Apoptosis analysis, annexin V-FITC/PI flow cytometry, SkBr3 cells; type: cell-based, human; details: PINO 575 μM, LARI 500 μM
[7] = test system: HEK-293 cell line; assay: Real-time PCR of apoptosis and cell cycle genes, HEK-293 cells; type: cell-based; details: 24 and 48 hours, PINO 575, LARI 500, PTOX 0.175 μM, vs untreated cells
How it was run: (§1)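 Cells grown at 37 °C, 5% CO₂: HEK-293 in DMEM/F12 with 10% FBS and penicillin/streptomycin, SkBr3 in supplemented DMEM. Vehicle control was methanol at 1% v/v final. Total RNA was DNase I-treated, and 3 µg was reverse-transcribed. Real-time PCR used GAPDH as the internal control and no-cDNA negative controls. Fold change was calculated by 2^-ΔΔCT, as the mean±SD of three experiments.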

[8] = test system: SkBr3 breast cancer cell line; assay: Real-time PCR of apoptosis and cell cycle genes, SkBr3 cells; type: cell-based, human; details: 24 and 48 hours, PINO 575, LARI 500, PTOX 0.175 μM, vs untreated cells
How it was run: as §1

`COc1cc(C[C@H]2CO[C@H](c3ccc(O)c(OC)c3)[C@H]2CO)ccc1O` [Lariciresinol, lariciresinol] was tested, and the IC50 ([1]; 24 h) was 475 µM, the IC50 ([1]; 48 h) was 400 µM and the “percentage of cell viability was reduced by” value [1] was 47%. It also gave an IC50 ([2]; Homo sapiens, HEK293, 24 h) of 550 µM, an IC50 ([2]; Homo sapiens, HEK293, 48 h) of 475 µM and an IC50 ([3]; Homo sapiens, SK-BR-3, 24 h) of 600 µM. The IC50 ([3]; Homo sapiens, SK-BR-3, 48 h) was 500 µM, the “increase of apoptosis compared to control cells” value (“increase of apoptosis” for short) ([4]; 24 hours) was 7.4 fold and the “increase of apoptosis” value ([4]; 48 hours) was 20.2 fold. The “increase of apoptosis” value ([5]; HEK-293, 24 hours) was 6.7 fold, the “increase of apoptosis” value ([5]; HEK-293, 48 hours) was 7.4 fold and the “increase of apoptosis” value ([6]; SKBR3, 24 hours) was 10.7 fold. For the same molecule, the “increase of apoptosis” value ([6]; SKBR3, 48 hours) was 12.7 fold, the “expression of pro-apoptotic BAX and FAS genes and CDKN1A inhibitory gene” value [7] was “significantly overexpressed” and the “expression of pro-apoptotic BAX and FAS genes and CDKN1A inhibitory gene” value [8] was “significantly overexpressed”.
For `COc1cc([C@@H]2c3cc4c(cc3[C@H](O)[C@H]3COC(=O)[C@H]23)OCO4)cc(OC)c1OC` [Podophyllotoxin, reference compound], the IC50 ([1]; 24 h) was 0.175 µM, the IC50 ([1]; 48 h) was 0.075 µM and the “percentage of cell viability was reduced by” value [1] was 36%. The “cell viability was reduced by up to” value ([1]; fibroblast, 48 hours, PTOX at 0.175 μM) was no more than 36%, the IC50 ([2]; Homo sapiens, HEK293, 24 h) was 0.15 µM and the IC50 ([2]; Homo sapiens, HEK293, 48 h) was 0.075 µM. For the same molecule, the IC50 ([3]; Homo sapiens, SK-BR-3, 24 h) was 0.3 µM, the IC50 ([3]; Homo sapiens, SK-BR-3, 48 h) was 0.175 µM and the “expression of pro-apoptotic BAX and FAS genes and CDKN1A inhibitory gene” value [7] was “significantly overexpressed”. The “expression of pro-apoptotic BAX and FAS genes and CDKN1A inhibitory gene” value [8] was “significantly overexpressed”.
For Pinoresinol, the “percentage of cell viability was reduced by” value [1] was 49%, the cell viability ([1]; fibroblast, 48 hours, PINO at 575 μM, LARI at 500 μM) was 49% and the IC50 ([1]; 48-hour treatment, MTT) was 550 µM. It also gave a cell viability ([2]; HEK-293, 48 hours, PINO at 575 μM, LARI at 500 μM) of 49%, an IC50 ([2]; HEK-293, 24-hour treatment, MTT) of 600 µM and an IC50 ([2]; HEK-293, 48-hour treatment, MTT) of 550 µM. The IC50 ([3]; SkBr3, 24-hour treatment, MTT) was 675 µM, the IC50 ([3]; SkBr3, 48-hour treatment, MTT) was 575 µM and the “increase of apoptosis” value ([4]; 24 hours) was 5.2 fold. The “increase of apoptosis” value ([4]; 48 hours) was 10.5 fold, the “increase of apoptosis” value ([5]; HEK-293, 24 hours) was 6.6 fold and the “increase of apoptosis” value ([5]; HEK-293, 48 hours) was 9 fold. The “increase of apoptosis” value ([6]; SKBR3, 24 hours) was 9 fold, the “increase of apoptosis” value ([6]; SKBR3, 48 hours) was 11 fold and the “expression of pro-apoptotic BAX and FAS genes and CDKN1A inhibitory gene” value [7] was “significantly overexpressed”. The “expression of pro-apoptotic BAX and FAS genes and CDKN1A inhibitory gene” value [8] was “significantly overexpressed”.
